Laboratory results as given in ChEMBL document CHEMBL5335768, “Expanding the knowledge around antitubercular 5-(2-aminothiazol-4-yl)isoxazole-3-carboxamides: Hit-to-lead optimization and release of a novel antitubercular chemotype via scaffold derivatization” (Eur J Med Chem, 2023).
≈ marks a conversion by molar mass, not a printed value. Calls of active or inactive are those of the source. No cut-off for these calls is given here.

What was measured:
[1] = tested on: Mycobacterium tuberculosis; assay: Antitubercular activity against Mycobacterium tuberculosis H37Rv assessed as inhibition of bacterial growth incubated for 7 days by REMA method; format: functional
[2] = tested on: Mycobacterium marinum; conditions: ATCC BAA-535, time 3.0 weeks
[3] = Cytotoxicity against human THP-1 cells assessed as reduction in cell viability measured after 72 hrs by MTT assay; format: toxicity, cell-based
Method in brief: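 THP-1 monocytes were differentiated to macrophages with PMA 100 ng/mL for 72 h. They were then exposed to compounds at 1, 10, 50 and 100 μM for 72 h, each tested twice. MTT at 1 mg/mL in RPMI with 5% FBS was added for 2 h at 37 °C; formazan was dissolved in DMSO and read at 570 nm. Viability is given as % of control; IC50 from non-linear regression.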

[4] = tested on: Mycobacterium marinum; assay: Antitubercular activity against Mycobacterium marinum ATCC BAA-535 assessed as inhibition of bacterial growth measured after 3 weeks by broth microdilution method; format: functional; conditions: ATCC BAA-535, 504 h
[5] = Half life in human liver microsomes at 1 uM preincubated with NADP+ for 5 mins prior to compound addition by HPLC-MRM-MS analysis; format: ADME, Microsome
Method in brief: (§1)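 Pooled HLM at 1 mg/mL protein in 100 mM PBS pH 7.4 with an NADPH-regenerating mix: G6P 10 mM, NADP+ 2 mM, MgCl2 5 mM, G6PDH 1.5 U/mL (stock concentrations). Pre-incubated 5 min at 37 °C, then compound added to 1 μM final (1% DMSO).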

[6] = tested on: Mycobacterium avium; assay: Antitubercular activity against Mycobacterium avium 11 assessed as inhibition of bacterial growth upto 100 uM measured after 4 days by broth microdilution method; format: functional, organism-based; conditions: time 4.0 day
Method in brief: (§2)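 Twofold serial dilutions inoculated at OD600 0.05; incubated at 37 °C, shaking at 110 rpm, for 3 days (M. abscessus Bamboo) or 4 days (M. avium 11). […] Clarithromycin positive control; data representative of two independent replicates.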

[7] = tested on: Mycobacteroides abscessus; assay: Antitubercular activity against Mycobacterium abscessus Bamboo assessed as inhibition of bacterial growth upto 100 uM measured after 3 days by broth microdilution method; format: functional, organism-based; conditions: time 3.0 day; method in brief: as §2
[8] = tested on: Mycobacterium avium; assay: Antitubercular activity against Mycobacterium avium 11 assessed as inhibition of bacterial growth at 100 uM measured after 4 days by broth microdilution method; format: functional; conditions: Mycobacterium avium, 11, 96 h, time 4 day
[9] = tested on: Mycobacteroides abscessus; assay: Antitubercular activity against Mycobacterium abscessus Bamboo assessed as inhibition of bacterial growth at 100 uM measured after 3 days by broth microdilution method; format: functional; conditions: 72 h, time 3 day; method in brief: as §2
[10] = Metabolic stability of the compound in human liver microsomes assessed as parent residual fraction at 1 uM preincubated with NADP+ for 5 mins prior to compound addition by HPCLC-MRM-MS analysis; format: ADME, Microsome; conditions: read-out: Stability; method in brief: as §1
[11] = Mycobacterium tuberculosis, H37Rv, 168 h, time 7 day, read-out: MIC90

Q: For `O=C(Nc1ccccc1)c1cc(-c2csc(Nc3ccc(CO)cc3)n2)on1`, which MIC90 [1, 11] is on record?
A: The MIC90 was over 20 mg/L.

Q: For `Cc1ccc2nc(NC(=O)c3cc(C(=O)Nc4ccccn4)no3)sc2c1`, which MIC90 ([1]; time 7.0 day) is on record?
A: Its MIC90 is “inactive”.

Q: And the MIC90 [2]?
A: Its MIC90 is “inactive”.

Q: For `O=C(Nc1ccccn1)c1cc(C(=O)Nc2nc3ccccc3s2)on1`, which MIC90 ([1]; time 7.0 day) is on record?
A: The MIC90 was “inactive”.

Q: What about the MIC90 [2] of the same compound?
A: Its MIC90 is “inactive”.

Q: For `Cc1ccc(Nc2nc(-c3cc(C(=O)Nc4cccc(C)n4)no3)cs2)cc1`, which IC50 at 72 h [3] is on record?
A: Its IC50 at 72 h is 66.8 mg/L (≈ 171 µM).

Q: What about the MIC90 [4] of the same compound?
A: Its MIC90 is 1 mg/L (≈ 2.55 µM).

Q: Which results are given for `O=C(Nc1ccccc1)c1cc(-c2csc(Nc3cccc(O)c3)n2)on1`?
A: MIC90 [1, 11]: 5 mg/L (≈ 13.2 µM); t1/2 [5]: 34 min

Q: With `Cc1ccc(Nc2nc(-c3cc(C(=O)Nc4cccc(F)c4)no3)cs2)cc1` as the compound, how does the MIC90 [1, 11] read?
A: The MIC90 was 2.5 mg/L (≈ 6.34 µM).

Q: And the Activity [6]?
A: Its Activity is “inactive”.

Q: And the Activity [7]?
A: Its Activity is “inactive”.

Q: What does the source list for `O=C(Nc1ccccc1)c1cc(-c2csc(Nc3ccccc3)n2)on1`?
A: MIC90 [1, 11]: 1.25 mg/L (≈ 3.45 µM); inhibition at 100 µM [8]: 50%; IC50 at 72 h [3]: 11.9 mg/L (≈ 32.8 µM); t1/2 [5]: 43 min; inhibition at 100 µM [9]: 50%

Q: Which MIC90 [1, 11] does the source give for `O=C(Nc1ccccn1)c1cc(-c2csc(Nc3ccc(CO)cc3)n2)on1` here?
A: The MIC90 was over 20 mg/L.

Q: Which MIC90 ([1]; time 7.0 day) does the source give for `O=C(Nc1ccccc1)c1cc(C(=O)Nc2nc3ccccc3s2)on1` here?
A: The MIC90 was “inactive”.

Q: And the MIC90 [2]?
A: The MIC90 was “inactive”.

Q: For `Cc1ccc(Nc2nc(-c3cc(C(=O)Nc4cccc(C)c4)no3)cs2)cc1`, which MIC90 [1, 11] is on record?
A: The MIC90 was 0.5 mg/L (≈ 1.28 µM).

Q: And the Activity [6]?
A: The Activity was “inactive”.

Q: And the IC50 at 72 h [3]?
A: Its IC50 at 72 h is 10.7 mg/L (≈ 27.4 µM).

Q: What about the Activity [7] of the same compound?
A: Its Activity is “inactive”.

Q: With `O=C(Nc1ccccc1)c1cc(-c2csc(Nc3ccc(C(F)(F)F)cc3)n2)on1` as the compound, how does the remaining at 1 µM [10] read?
A: The remaining at 1 µM was 71%.

Q: And the MIC90 [1, 11]?
A: The MIC90 was over 20 mg/L.

Q: With `Cc1ccc(Nc2nc(-c3cc(C(=O)Nc4ncccc4C)no3)cs2)cc1` as the compound, how does the MIC90 [1, 11] read?
A: Its MIC90 is over 20 mg/L.

Q: For `O=C(Nc1ccccn1)c1cc(-c2csc(Nc3ccc(C(F)(F)F)cc3)n2)on1`, which remaining at 1 µM [10] is on record?
A: The remaining at 1 µM was 85%.

Q: What about the MIC90 [1, 11] of the same compound?
A: The MIC90 was over 20 mg/L.

Q: For `O=C(Nc1cccc(O)c1)c1cc(C(=O)Nc2nc3ccccc3s2)on1`, which MIC90 ([1]; time 7.0 day) is on record?
A: The MIC90 was “inactive”.

Q: What about the MIC90 [2] of the same compound?
A: The MIC90 was “inactive”.

Q: With `Cc1ccc(Nc2nc(-c3cc(C(=O)Nc4ccccn4)no3)cs2)cc1O` as the compound, how does the MIC90 [1, 11] read?
A: Its MIC90 is 5 mg/L (≈ 12.7 µM).

Q: And the Activity [6]?
A: Its Activity is “inactive”.

Q: And the IC50 at 72 h [3]?
A: Its IC50 at 72 h is over 100 mg/L.

Q: What about the Activity [7] of the same compound?
A: The Activity was “inactive”.

Q: Which MIC90 [1, 11] does the source give for `O=C(Nc1ccccc1)c1cc(-c2csc(Nc3ccc(Cl)cc3)n2)on1` here?
A: The MIC90 was 1.25 mg/L (≈ 3.15 µM).

Q: What about the IC50 at 72 h [3] of the same compound?
A: The IC50 at 72 h was over 100 mg/L.

Q: What about the MIC90 [4] of the same compound?
A: The MIC90 was 2 mg/L (≈ 5.04 µM).

Q: What about the t1/2 [5] of the same compound?
A: Its t1/2 is 59 min.

Q: For `O=C(Nc1ccc(O)cc1)c1cc(C(=O)Nc2nc3ccccc3s2)on1`, which MIC90 ([1]; time 7.0 day) is on record?
A: The MIC90 was “inactive”.

Q: What about the MIC90 [2] of the same compound?
A: The MIC90 was “inactive”.

Q: For `O=C(Nc1ccccn1)c1cc(-c2csc(Nc3cc(Cl)cc(Cl)c3)n2)on1`, which MIC90 [1, 11] is on record?
A: Its MIC90 is over 20 mg/L.

Q: With `O=C(Nc1ccccc1)c1cc(-c2csc(Nc3cc(F)cc(F)c3)n2)on1` as the compound, how does the MIC90 [1, 11] read?
A: The MIC90 was over 20 mg/L.

Q: With `Cc1ccc(Nc2nc(-c3cc(C(=O)Nc4ccccc4F)no3)cs2)cc1` as the compound, how does the MIC90 [1, 11] read?
A: The MIC90 was 1 mg/L (≈ 2.54 µM).

Q: What about the IC50 at 72 h [3] of the same compound?
A: Its IC50 at 72 h is 33.9 mg/L (≈ 85.9 µM).

Q: For `Cc1ccc(Nc2nc(-c3cc(C(=O)Nc4ccc(Cl)cc4)no3)cs2)cc1`, which MIC90 [1, 11] is on record?
A: Its MIC90 is over 40 mg/L.

Q: Which results are given for `Nc1nc(-c2cc(C(=O)Nc3ccccc3)no2)cs1`?
A: remaining at 1 µM [10]: 97%; MIC90 [1, 11]: > 20 mg/L

Q: For `NNC(=O)c1ccncc1` [ISONIAZID], which MIC90 ([1]; time 7 day) is on record?
A: The MIC90 was 0.025 mg/L (≈ 0.182 µM).

Q: With `Cc1ccc(Nc2nc(-c3cc(C(=O)Nc4ccc(C)cc4Cl)no3)cs2)cc1` as the compound, how does the MIC90 [1, 11] read?
A: Its MIC90 is over 20 mg/L.

Q: With `Cc1ccc(Nc2nc(-c3cc(C(=O)Nc4ccc(O)cc4)no3)cs2)cc1O` as the compound, how does the MIC90 [1, 11] read?
A: Its MIC90 is 5 mg/L (≈ 12.2 µM).

Q: What about the t1/2 [5] of the same compound?
A: Its t1/2 is 19 min.

Q: Which MIC90 [1, 11] does the source give for `CCOc1cccc(NC(=O)c2cc(-c3csc(Nc4ccc(C)cc4)n3)on2)c1` here?
A: Its MIC90 is over 20 mg/L.

Q: Which MIC90 [1, 11] does the source give for `Cc1ccc(Nc2nc(-c3cc(C(=O)Nc4ccc(O)cc4)no3)cs2)cc1` here?
A: Its MIC90 is 0.5 mg/L (≈ 1.27 µM).

Q: What about the Activity [6] of the same compound?
A: The Activity was “inactive”.

Q: And the IC50 at 72 h [3]?
A: The IC50 at 72 h was 79.1 mg/L (≈ 202 µM).

Q: And the MIC90 [4]?
A: Its MIC90 is 1 mg/L (≈ 2.55 µM).

Q: And the Activity [7]?
A: The Activity was “inactive”.

Q: With `Cc1ccc2nc(NC(=O)c3cc(C(=O)Nc4ccc(O)cc4)no3)sc2c1` as the compound, how does the MIC90 ([1]; time 7.0 day) read?
A: Its MIC90 is “inactive”.

Q: And the MIC90 [2]?
A: The MIC90 was “inactive”.

Q: With `Cc1ccc(Nc2nc(-c3cc(C(=O)N4CCCC4)no3)cs2)cc1` as the compound, how does the MIC90 [1, 11] read?
A: Its MIC90 is over 20 mg/L.

Q: And the IC50 at 72 h [3]?
A: The IC50 at 72 h was over 100 mg/L.

Q: For `Cc1cccc(NC(=O)c2cc(C(=O)Nc3nc4ccc(C)cc4s3)on2)c1`, which MIC90 ([1]; time 7.0 day) is on record?
A: The MIC90 was “inactive”.

Q: And the MIC90 [2]?
A: Its MIC90 is “inactive”.

Q: Which MIC90 [1, 11] does the source give for `CCOC(=O)c1cc(-c2cccc(Nc3ccc(C)cc3)n2)on1` here?
A: Its MIC90 is 1.25 mg/L (≈ 3.87 µM).

Q: And the IC50 at 72 h [3]?
A: The IC50 at 72 h was over 100 mg/L.

Q: With `Nc1nc(-c2cc(C(=O)Nc3ccccn3)no2)cs1` as the compound, how does the remaining at 1 µM [10] read?
A: The remaining at 1 µM was 96%.

Q: What about the MIC90 [1, 11] of the same compound?
A: Its MIC90 is over 20 mg/L.
